Only some compounds are listed: those with a hit (about 2.6% of all), similar ones and a draw of the others.
MEKK2wt PB1 HTS = raises or lowers MEK5 binding to wildtype human MEKK2 PB1 domain | Q9Y2U5 | bead flow cytometry, Alexa488-MEK5 binding to MEKK2 WT; actives lie on both sides | binding response (% of control), % at 10 µM | hit rate 1.1% among 290,000; in the data active means binding response below about 67% or above about 130%
MEKK3 PB1 HTS = MEKK3-MEK5 PB1 interaction, increase or decrease | bead-based flow cytometry, Alexa488-MEK5 binding to MEKK3; actives lie on both sides; 0 = blocked by unlabeled MEK5, 100 = vehicle | binding response (% of control), % at 10 µM | hit rate 1.4% among 290,000 | AID 1529;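 active means binding response more than 3 SD above or below the average of its plate-row segment, actives on both sides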;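 further: Alexa488 bead fluorescence after subtracting the streptavidin-only scavenger bead signal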
Target sequence (Q99759 whole entry, looked up): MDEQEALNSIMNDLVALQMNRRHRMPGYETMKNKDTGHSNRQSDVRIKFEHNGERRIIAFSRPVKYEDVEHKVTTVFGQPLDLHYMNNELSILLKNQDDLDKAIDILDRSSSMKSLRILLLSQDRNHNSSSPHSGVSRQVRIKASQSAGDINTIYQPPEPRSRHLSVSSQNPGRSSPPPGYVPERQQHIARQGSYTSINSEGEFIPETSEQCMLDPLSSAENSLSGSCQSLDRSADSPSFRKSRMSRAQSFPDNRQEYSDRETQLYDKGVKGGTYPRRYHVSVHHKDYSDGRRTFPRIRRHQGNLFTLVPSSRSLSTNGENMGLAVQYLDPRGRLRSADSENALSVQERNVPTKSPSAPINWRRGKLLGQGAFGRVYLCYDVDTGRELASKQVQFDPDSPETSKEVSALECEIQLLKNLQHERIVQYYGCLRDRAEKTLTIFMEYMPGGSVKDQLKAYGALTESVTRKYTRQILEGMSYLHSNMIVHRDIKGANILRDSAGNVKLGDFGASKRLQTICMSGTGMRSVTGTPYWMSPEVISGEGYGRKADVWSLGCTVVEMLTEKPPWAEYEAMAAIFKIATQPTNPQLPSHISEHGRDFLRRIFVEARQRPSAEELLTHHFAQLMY
Hep lipid drop = modulators of hepatic lipid droplet formation. AML12 mouse hepatocytes, oleate lipid droplets, BODIPY imaging. inhibition, % at 6.5 µM. hit rate 0.4% among 240,000;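 active means lipid droplet intensity inhibited by at least 50%, with more than 500 cells counted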
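Assay system: AML12 hepatocytes (mouse) / Also added: 100 µM oleic acid challenge / Times: overnight treatment with compound plus oleate / Detection: high-content imaging of BODIPY-stained droplets and DAPI nuclei / Evaluation: % inhibition of lipid droplet signal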
MEKK2 mut-MEK5 = signal of MEK5 binding to mutant human MEKK2 PB1 domain | percent response, % at 10 µM | hit rate 0.35% among 290,000 | bead flow cytometry, Alexa488-MEK5 binding to MEKK2 mutant | AID 1530; in the data active means percent response above about 24%, passing the limit was not always enough
MEKK2wt confirm = raises or lowers MEK5 binding to wildtype human MEKK2, retest; shares compounds with MEKK3 PB1 HTS; bead flow cytometry, Alexa488-MEK5 binding to MEKK2 WT; actives lie on both sides; binding response (% of control), % at 10 µM; hit rate 2.4% among 5,900; in the data active means binding response below about 16% or above about 210%; inactive means in between
MEKK2mut confirm = signal of MEK5 binding to mutant human MEKK2, retest; percent response, % at 10 µM; hit rate 2% among 5,900; bead flow cytometry, Alexa488-MEK5 binding to MEKK2 mutant; shares compounds with MEKK3 PB1 HTS; in the data active means percent response mostly above about 71%, no sharp cut-off; inactive means mostly below about 38%;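 further: higher means compound restores mutant binding toward wildtype level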
MEKK3-MEK5 inh = confirmation of inhibitors of MEK5 binding to human MEKK3; AID 1894; shares compounds with MEKK3 PB1 HTS; hit rate 1.8% among 5,900; binding response (% of control), % at 10 µM; bead flow cytometry, Alexa488-MEK5 binding to MEKK3; active compounds read low;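 active means binding response below 72% of control, or above a set upper limit, though filed actives all read lower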;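 further: lower values mean stronger disruption of MEK5 binding to MEKK3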
Numbers stand for hits; [ ] = dose if it differs, or a comment.

What do the screens show for `O=C(/C=C/c1ccc(Cl)cc1)Nn1c(-c2cccs2)nc2ccccc2c1=O`?
MEKK2wt PB1 HTS: inactive; MEKK3 PB1 HTS: 131.0; Hep lipid drop: inactive; MEKK2 mut-MEK5: inactive; MEKK2wt confirm: inactive; MEKK2mut confirm: inactive; MEKK3-MEK5 inh: inactive

How did COc1ccc(C2c3ccc4ccccc4c3Oc3ncn(CCO)c(=N)c32)cc1 (configuration not stated) do in these assays?
MEKK2wt PB1 HTS: 151; MEKK3 PB1 HTS: inactive; Hep lipid drop: inactive; MEKK2 mut-MEK5: inactive; MEKK2wt confirm: inactive; MEKK2mut confirm: inactive; MEKK3-MEK5 inh: inactive

Results for COc1ccc(CCNC(=O)Cn2cnc3ccccc3c2=O)cc1OC ?
MEKK2wt PB1 HTS: inactive; MEKK3 PB1 HTS: 129; Hep lipid drop: inactive; MEKK2 mut-MEK5: inactive; MEKK2wt confirm: inactive; MEKK2mut confirm: inactive; MEKK3-MEK5 inh: inactive

How did Brc1ccc(-c2csc(/N=C/N3CCCC3)n2)cc1 do in these assays?
MEKK2wt PB1 HTS: inactive; MEKK3 PB1 HTS: inactive; Hep lipid drop: inactive; MEKK2 mut-MEK5: inactive

What do the screens show for `CN(C#N)c1nc(Cl)nc(Nc2cccc(Cl)c2)n1`?
MEKK2wt PB1 HTS: inactive; MEKK3 PB1 HTS: 144; Hep lipid drop: inactive; MEKK2 mut-MEK5: inactive; MEKK2wt confirm: inactive; MEKK2mut confirm: inactive; MEKK3-MEK5 inh: inactive

What do the screens show for `CCN(c1ccccc1)S(=O)(=O)c1ccc(Cl)c(NC(=O)CN2C(=O)NC3(CCCC3)C2=O)c1`?
MEKK2wt PB1 HTS: inactive; MEKK3 PB1 HTS: inactive; Hep lipid drop: inactive; MEKK2 mut-MEK5: inactive

How did CN(C)CCCN(C(=O)c1sc2ccccc2c1Cl)c1nc2c(F)cccc2s1 do in these assays?
MEKK2wt PB1 HTS: 325.0; MEKK3 PB1 HTS: inactive; Hep lipid drop: inactive; MEKK2 mut-MEK5: 139.0; MEKK2wt confirm: inactive; MEKK2mut confirm: inactive; MEKK3-MEK5 inh: inactive

What do the screens show for `CN(CC(=O)Nc1ccc(Cl)cc1)CC(=O)Nc1ccc(F)c(F)c1F`?
MEKK2wt PB1 HTS: inactive; MEKK3 PB1 HTS: 131; Hep lipid drop: inactive; MEKK2 mut-MEK5: inactive; MEKK2wt confirm: inactive; MEKK2mut confirm: inactive; MEKK3-MEK5 inh: inactive

What do the screens show for `N#CC1=C(S)N(c2ccccc2)C(c2ccc(-c3cccc(Cl)c3)o2)NC1=O` (configuration not stated)?
MEKK2wt PB1 HTS: inactive; MEKK3 PB1 HTS: 130.0; Hep lipid drop: inactive; MEKK2 mut-MEK5: inactive; MEKK2wt confirm: inactive; MEKK2mut confirm: inactive; MEKK3-MEK5 inh: inactive

Results for Cc1ccc(C(=O)N/C(=C\c2ccc(-c3ccc(Cl)cc3)o2)C(=O)NCCCN(C)C)cc1 ?
MEKK2wt PB1 HTS: inactive; MEKK3 PB1 HTS: 43[inhibitor]; Hep lipid drop: inactive; MEKK2 mut-MEK5: inactive; MEKK2wt confirm: inactive; MEKK2mut confirm: inactive; MEKK3-MEK5 inh: inactive

How did CCOc1ccc(Cn2ccnc2)cc1[N+](=O)[O-] do in these assays?
MEKK2wt PB1 HTS: inactive; MEKK3 PB1 HTS: 129.0; Hep lipid drop: inactive; MEKK2 mut-MEK5: inactive; MEKK2wt confirm: inactive; MEKK2mut confirm: inactive; MEKK3-MEK5 inh: inactive

How did CCc1cccc(CC)c1NC(=O)COC(=O)c1ccc(F)c(S(=O)(=O)N(CC)CC)c1 do in these assays?
MEKK2wt PB1 HTS: inactive; MEKK3 PB1 HTS: 135.0; Hep lipid drop: inactive; MEKK2 mut-MEK5: inactive; MEKK2wt confirm: inactive; MEKK2mut confirm: inactive; MEKK3-MEK5 inh: inactive

Results for COc1cc(NC(=O)c2cccc(C)c2)c(Cl)cc1[N+](=O)[O-] ?
MEKK2wt PB1 HTS: inactive; MEKK3 PB1 HTS: inactive; Hep lipid drop: inactive; MEKK2 mut-MEK5: inactive

Results for CCCCNC(=O)C(c1ccc(OCC(=O)OC)c(C(=O)OC)c1)N(CCc1c[nH]c2ccccc12)C(=O)CCCCCN1C(=O)NC(c2ccc(-c3ccccc3)cc2)C(C(=O)OCc2ccccc2)=C1C (configuration not stated) ?
MEKK2wt PB1 HTS: inactive; MEKK3 PB1 HTS: inactive; Hep lipid drop: inactive; MEKK2 mut-MEK5: inactive

Results for Cc1c(C(=O)NC2=NCCS2)cccc1[N+](=O)[O-] ?
MEKK2wt PB1 HTS: inactive; MEKK3 PB1 HTS: inactive; Hep lipid drop: inactive; MEKK2 mut-MEK5: inactive

What do the screens show for `O=C(CN1C(=O)/C(=C/c2ccccc2)Sc2ccccc21)NCCCN1CCOCC1`?
MEKK2wt PB1 HTS: inactive; MEKK3 PB1 HTS: inactive; Hep lipid drop: inactive; MEKK2 mut-MEK5: inactive

Results for CN(C)CCCNCCCNC(=O)/C(=N\O)c1ccccc1 ?
MEKK2wt PB1 HTS: inactive; MEKK3 PB1 HTS: inactive; Hep lipid drop: inactive; MEKK2 mut-MEK5: inactive

Results for CC(C)(C)Cc1nnc(NC(=O)Cc2ccc([N+](=O)[O-])cc2)s1 ?
MEKK2wt PB1 HTS: inactive; MEKK3 PB1 HTS: inactive; Hep lipid drop: inactive; MEKK2 mut-MEK5: inactive

How did COc1cc(C(=S)N2CCOCC2)cc(OC)c1OC(=O)c1cccc(C)c1 do in these assays?
MEKK2wt PB1 HTS: inactive; MEKK3 PB1 HTS: inactive; Hep lipid drop: inactive; MEKK2 mut-MEK5: 25; MEKK2wt confirm: inactive; MEKK2mut confirm: inactive; MEKK3-MEK5 inh: inactive

How did CCC(=O)Nc1cccc(C(=O)OCc2cccc([N+](=O)[O-])c2)c1 do in these assays?
MEKK2wt PB1 HTS: inactive; MEKK3 PB1 HTS: inactive; MEKK2 mut-MEK5: inactive

What do the screens show for `COc1ccc2[nH]c(C)cc(=O)c2c1`?
MEKK2wt PB1 HTS: inactive; MEKK3 PB1 HTS: inactive; Hep lipid drop: inactive; MEKK2 mut-MEK5: inactive

How did Cc1cc(C(F)F)n2nc(C(=O)Nc3sc4c(c3C#N)CCC4)nc2n1 do in these assays?
MEKK2wt PB1 HTS: inactive; MEKK3 PB1 HTS: inactive; Hep lipid drop: inactive; MEKK2 mut-MEK5: inactive

What do the screens show for `Cc1onc(NC(=O)CSCC(=O)O)c1Br`?
MEKK2wt PB1 HTS: inactive; MEKK3 PB1 HTS: inactive; Hep lipid drop: inactive; MEKK2 mut-MEK5: inactive

How did COc1ccc(/C=C(\C#N)C(=O)OCCNC(=O)c2ccncc2)cc1 do in these assays?
MEKK2wt PB1 HTS: inactive; MEKK3 PB1 HTS: inactive; Hep lipid drop: inactive; MEKK2 mut-MEK5: inactive

How did O=C(CSc1nnc2sc3ccccc3n12)c1ccco1 do in these assays?
MEKK2wt PB1 HTS: inactive; MEKK3 PB1 HTS: inactive; Hep lipid drop: inactive; MEKK2 mut-MEK5: inactive

What do the screens show for `COc1cc(C(CCN2CCCC2)c2c(OC)cc(OC)c3c(-c4ccccc4)cc(=O)oc23)cc(OC)c1OC` (configuration not stated)?
MEKK2wt PB1 HTS: 140; MEKK3 PB1 HTS: inactive; Hep lipid drop: inactive; MEKK2 mut-MEK5: 26; MEKK2wt confirm: inactive; MEKK2mut confirm: inactive; MEKK3-MEK5 inh: inactive

Results for Cc1ccnn1CCC(=O)O ?
MEKK2wt PB1 HTS: inactive; MEKK3 PB1 HTS: 129.0; Hep lipid drop: inactive; MEKK2 mut-MEK5: inactive; MEKK2wt confirm: inactive; MEKK2mut confirm: inactive; MEKK3-MEK5 inh: inactive

How did O=C(NCc1cn(-c2ccccc2)nc1-c1ccccc1)c1ccc([N+](=O)[O-])cc1 do in these assays?
MEKK2wt PB1 HTS: inactive; MEKK3 PB1 HTS: 131.0; Hep lipid drop: inactive; MEKK2 mut-MEK5: inactive; MEKK2wt confirm: inactive; MEKK2mut confirm: inactive; MEKK3-MEK5 inh: inactive

Screening results: PubChem, several laboratories
